Assay results: ChEMBL document CHEMBL2346497, “Synthesis of novel cognition enhancers with pyrazolo[5,1-c][1,2,4]benzotriazine core acting at γ-aminobutyric acid type A (GABA(A)) receptor” (Bioorg Med Chem, 2013)
Active and inactive are the calls of the source. The rule behind the calls is not given here.

Tests used:
[1] = species: Bos taurus; assay: Displacement of [3H]Ro15-1788 from GABA-A receptor benzodiazepine binding site in bovine cerebral cortex membranes at 10 uM after 1 hr; type: cell membranes; conditions: Membrane
[2] = Displacement of [3H]Ro15-1788 from GABA-A receptor benzodiazepine binding site in bovine cerebral cortex membranes after 1 hr; type: cell membranes, Bos taurus, Membrane
[3] = tested on: Mus musculus; assay: Anticonvulsant activity in CD1 albino mouse assessed as protection against pentylenetetrazole-induced convulsions at 10 mg/kg, po administered 30 mins prior to pentylenetetrazole challenge measured over 30 mins (reference value: 7.1%); type: functional
[4] = tested on: Mus musculus; assay: Neurotoxicity in CD1 albino mouse assessed as decrease in number of falls from rotating rod at 30 mg/kg, po by rota-rod test relative to control; type: toxicity, organism-based; parameters: dose 30 mg/kg, route oral; conditions: in vivo, TDE = time-dependent effect
How it was run: (§1)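 Motor coordination was tested on a rota-rod turning at 24 rpm in male CD-1 mice dosed po in 1% CMC. Falls within 30 s were counted at a pretest and at 15, 30, 45 and 60 min after dosing. Each value is the mean of five mice, compared with CMC-treated controls.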

[5] = tested on: Mus musculus; assay: Anxiolytic activity in CD1 albino mouse assessed as increase in time spent in illuminated side at 10 to 30 mg/kg, po administered 30 mins prior to testing measured for 5 mins by light-dark box test; type: functional, organism-based
How it was run: (§2)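 Light/dark box: two equal acrylic compartments, one lit by a 60 W lamp, joined by a floor-level opening. Male CD-1 mice were dosed po in 1% CMC 30 min before the test, then placed in the centre of the lit side facing away from the dark side. Over 5 min, transfers and time in the light side were recorded, n = 8 mice per group.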

[6] = tested on: Rattus norvegicus; assay: Procognitive effect in Harlan Wistar rat assessed as decrease in exploring time of unfamiliar rat during social investigatory behaviour at 10 mg/kg, po administered 30 mins prior to testing measured for 5 mins by social learning test relative to control; type: functional, organism-based; parameters: dose 10 mg/kg
[7] = tested on: Rattus norvegicus; assay: Procognitive effect in Harlan Wistar rat assessed as exploring time of familiar rat during social investigatory behaviour at 10 mg/kg, po administered 30 mins prior to testing measured for 5 mins by social learning test (reference value: 27.6 secs); type: functional
[8] = tested on: Mus musculus; assay: Antiamnesic activity in CD1 albino mouse assessed as reversal of scopolamine-induced amnesia at 1 mg/kg, po administered 30 mins prior to scopolamine challenge measured after 24 hrs by passive avoidance test; type: functional, organism-based; parameters: dose 1 mg/kg
How it was run: (§3)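 Step-through passive avoidance in male CD-1 mice (22–24 g). Test drugs were given po, suspended in 1% carboxymethylcellulose at 10 ml/kg, 30 min before the training session. For the antiamnesic arm, scopolamine 1.5 mg/kg was injected immediately after punishment. Retention latency was compared with CMC-treated controls, n = 10–12 mice per group.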

[9] = tested on: Mus musculus; assay: Cognitive enhancing effect in CD1 albino mouse assessed as increase in retention latency at 1 to 10 mg/kg, po administered 30 mins prior to testing measured after 24 hrs by passive avoidance test relative to control; type: functional, organism-based; how it was run: as §3
[10] = tested on: Mus musculus; assay: Anxiolytic activity in CD1 albino mouse assessed as increase in time spent in illuminated side at 30 mg/kg, po administered 30 mins prior to testing measured for 5 mins by light-dark box test; type: functional, organism-based; parameters: dose 30 mg/kg; how it was run: as §2
[11] = tested on: Rattus norvegicus; assay: Procognitive effect in Harlan Wistar rat assessed as decrease in exploring time of unfamiliar rat during social investigatory behaviour at 10 to 100 mg/kg, po administered 30 mins prior to testing measured for 5 mins by social learning test relative to control; type: functional, organism-based
[12] = tested on: Rattus norvegicus; assay: Procognitive effect in Harlan Wistar rat assessed as exploring time of familiar rat during social investigatory behaviour at 100 mg/kg, po administered 30 mins prior to testing measured for 5 mins by social learning test (reference value: 27.6 secs); type: functional
[13] = tested on: Rattus norvegicus; assay: Procognitive effect in Harlan Wistar rat assessed as exploring time of familiar rat during social investigatory behaviour at 30 mg/kg, po administered 30 mins prior to testing measured for 5 mins by social learning test (reference value: 27.6 secs); type: functional
[14] = tested on: Mus musculus; assay: Cognitive enhancing effect in CD1 albino mouse assessed as increase in retention latency at 1 to 100 mg/kg, po administered 30 mins prior to testing measured after 24 hrs by passive avoidance test relative to control; type: functional, organism-based; how it was run: as §3
[15] = tested on: Rattus norvegicus; assay: Procognitive effect in Harlan Wistar rat assessed as decrease in exploring time of unfamiliar rat during social investigatory behaviour at 30 mg/kg, po administered 30 mins prior to testing measured for 5 mins by social learning test relative to control; type: functional, organism-based; parameters: dose 30 mg/kg
[16] = tested on: Mus musculus; assay: Antiamnesic activity in CD1 albino mouse assessed as reversal of scopolamine-induced amnesia at 3 mg/kg, po administered 30 mins prior to scopolamine challenge measured after 24 hrs by passive avoidance test; type: functional, organism-based; parameters: dose 3 mg/kg
[17] = tested on: Mus musculus; assay: Cognitive enhancing effect in CD1 albino mouse assessed as increase in retention latency at 3 to 30 mg/kg, po administered 30 mins prior to testing measured after 24 hrs by passive avoidance test relative to control; type: functional, organism-based; how it was run: as §3
[18] = tested on: Mus musculus; assay: Cognitive enhancing effect in CD1 albino mouse assessed as increase in retention latency at 1 to 30 mg/kg, po administered 30 mins prior to testing measured after 24 hrs by passive avoidance test relative to control; type: functional, organism-based; how it was run: as §3
[19] = tested on: Mus musculus; assay: Neurotoxicity in CD1 albino mouse assessed as decrease in number of falls from rotating rod at 10 mg/kg, po by rota-rod test relative to control; type: toxicity, organism-based; parameters: dose 10 mg/kg, route oral; conditions: in vivo, TDE = time-dependent effect; how it was run: as §1
[20] = tested on: Mus musculus; assay: Anxiolytic activity in CD1 albino mouse assessed as increase in time spent in illuminated side at 10 mg/kg, po administered 30 mins prior to testing measured for 5 mins by light-dark box test in presence of flumazenil; type: functional, organism-based; parameters: dose 10 mg/kg
How it was run: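 This is the mouse light/dark box (male CD-1, 22–24 g) with flumazenil added at 100 mg/kg po. Drugs were suspended in 1% CMC and given po at 10 ml/kg, 30 min before testing. Mice started in the centre of the lit side and explored for 5 min. Transfers and time in the light side were scored. Values are means of eight mice, compared with flumazenil-treated mice.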

[21] = tested on: Mus musculus; assay: Anxiolytic activity in CD1 albino mouse assessed as increase in time spent in illuminated side at 10 mg/kg, po administered 30 mins prior to testing measured for 5 mins by light-dark box test; type: functional, organism-based; parameters: dose 10 mg/kg
How it was run: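 Male CD-1 mice (22–24 g) were dosed po at 10 ml/kg with drug suspended in 1% carboxymethylcellulose, 30 min before the test. Each mouse was placed in the centre of the lit compartment of a two-compartment light/dark box, facing away from the dark side, and explored for 5 min. Transfers and time in the light side were recorded. Values are means of eight mice, analysed by ANOVA with Scheffé post-hoc.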

With `Cn1cnc(-c2cnn3c2n[n+]([O-])c2ccc(OCc4ccccc4)cc23)n1` the inhibition [1] was 50%.

`CN(C)/C=N/C(=O)c1cnn2c1n[n+]([O-])c1ccc(OCc3cccs3)cc12` gave a Ki [2] of 620 nM.

For `CN(C)/C=N/C(=O)c1cnn2c1n[n+]([O-])c1ccc(OCc3ccncc3)cc12`, the Ki [2] was 515 nM.

Work on `Cn1ncnc1-c1cnn2c1n[n+]([O-])c1ccc(OCc3ccccc3)cc12` yielded an inhibition [1] of 46%.

`Cc1cnn2c1nnc1ccc(Cl)cc12` showed a Ki [2] of 400 nM.

In the case of `[O-][n+]1nc2c(-c3ncn[nH]3)cnn2c2cc(OCc3ccccc3)ccc21`, the Ki [2] is reported as 325 nM, the Activity [3] is reported as 0% and the Activity [4] is reported as “tde”. The Activity [5] was “Active”, the Activity [6] was “inactive” and the Time [7] was 40.3 s. For the same compound, the Activity [8] was “Active” and the Activity [9] was “Active”.

`[O-][n+]1nc2c(I)cnn2c2cc(NCc3ccncc3)ccc21` gave a Ki [2] of 0.33 nM.

Compound `Cc1cnn2c1n[n+]([O-])c1ccc(Cl)cc12` has a Ki [2] of 315 nM.

With `Cc1noc(-c2cnn3c2n[n+]([O-])c2ccc(OCc4cccs4)cc23)n1` the Ki [2] was 1620 nM.

Work on `[O-][n+]1ccc(COc2ccc3c(c2)n2ncc(I)c2n[n+]3[O-])cc1` yielded a Ki [2] of 20.4 nM.

Work on `NC(=O)c1cnn2c1n[n+]([O-])c1ccc(OCc3ccncc3)cc12` yielded a Ki [2] of 1200 nM.

For `NC(=O)c1cnn2c1n[n+]([O-])c1ccc(OCc3cccs3)cc12`, the Ki [2] was 960 nM.

`[O-][n+]1nc2c(-c3ncn[nH]3)cnn2c2cc(OCc3ccncc3)ccc21` showed a Ki [2] of 168 nM.

With `[O-][n+]1nc2c(I)cnn2c2cc(OCc3cccs3)ccc21` the Activity [3] was 0%, the Activity [4] was “tde” and the Activity [10] was “Active”. For the same compound, the Activity [11] was “inactive”, the Time [12] was 41.9 s and the Time [13] was 42.3 s. The Time [7] was 32.5 s, the Activity [8] was “Active” and the Activity [14] was “Active”.

Work on `Cc1cnn2c1n[n+]([O-])c1ccc(OCc3ccco3)cc12` yielded a Ki [2] of 30.9 nM.

With `NC(=O)CN1CCCC1=O` [PIRACETAM] the Activity [15] was “inactive” and the Time [13] was 46.3 s.

For `Cc1noc(-c2cnn3c2n[n+]([O-])c2ccc(OCc4ccncc4)cc23)n1`, the Ki [2] was 453 nM, the Activity [3] was 10% and the Activity [4] was “tde”. The Activity [5] was “Active”, the Activity [6] was “inactive” and the Time [7] was 44.6 s. The Activity [16] was “Active” and the Activity [17] was “Active”.

Compound `CN(C)/C=N/C(=O)c1cnn2c1n[n+]([O-])c1ccc(OCc3ccccc3)cc12` has a Ki [2] of 86.6 nM.

For `Cc1noc(-c2cnn3c2n[n+]([O-])c2ccc(OCc4ccccc4)cc23)n1`, the Ki [2] was 70.7 nM, the Activity [3] was 10% and the Activity [4] was “tde”. The Activity [5] was “Active”, the Activity [6] was “inactive” and the Time [7] was 43.1 s. The Activity [8] was “Active” and the Activity [18] was “Active”.

In the case of `[O-][n+]1nc2c(I)cnn2c2cc(NCc3ccco3)ccc21`, the Ki [2] is reported as 0.23 nM.

For `[O-][n+]1nc2c(I)cnn2c2cc(NCc3ccccn3)ccc21`, the Ki [2] was 0.72 nM.

For `NC(=O)c1cnn2c1n[n+]([O-])c1ccc(OCc3ccccc3)cc12`, the Ki [2] was 324 nM.

In the case of `CN1C(=O)CN=C(c2ccccc2)c2cc(Cl)ccc21` [DIAZEPAM], the Activity [3] is reported as 100%, the Activity [19] is reported as “tde” and the Activity [20] is reported as “inactive”. The Activity [21] was “Active”.

Work on `Cc1cnn2c1n[n+]([O-])c1ccc(OCc3ccnc(Cl)c3)cc12` yielded a Ki [2] of 7.49 nM.
